{
  "source": "ChEMBL document CHEMBL1147734",
  "about": "“Synthesis, chiral resolution, and enantiopharmacology of a potent 2,3-benzodiazepine derivative as noncompetitive AMPA receptor antagonist” (J Med Chem, 2006)",
  "key": {"Mus musculus [1]": {"organism": "Mus musculus", "experiment": "Effect on locomotor activity assessed by rotarod test in DBA/2 mice", "type": "functional", "method_in_brief": "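Rotarod locomotor deficit in DBA/2 mice after ip dosing across 3.3-200 µmol/kg. TD50 by Litchfield-Wilcoxon with 95% confidence limits, at least 32 animals per value.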"}, "[2]": {"biological_target": "T1, Glutamate receptor ionotropic, AMPA (Rattus norvegicus, UniProt P19490+P19491+P19492+P19493)", "experiment": "Inhibition of kainate induced [45Ca]2+ uptake in rat cerebellar granule cells expressing AMPA receptor", "type": "functional", "method_in_brief": "(§1)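 Primary rat cerebellar granule neurons preincubated 30 min with compound in BSS (HEPES, pH 7.3). Then exposed at room temperature for 10 min to 100 µM kainate with 10 µM glycine, 0.5 mM DTT and 0.5 µCi 45Ca2+. Washed in ice-cold BSS containing 5 mM EGTA, lysed in Triton X-100, radioactivity counted.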"}, "[3]": {"biological_target": "T1, Glutamate receptor ionotropic, AMPA", "experiment": "Displacement of [3H]CP-526427 from non competitive […] or benzodiazepine binding site of AMPA receptor from rat forebrain", "method_in_brief": "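Adult male Sprague-Dawley rat forebrain membranes (P2 fraction, lysed in Tris acetate) diluted to 0.5 mg protein/mL in 50 mM Tris-HCl pH 7.4. Compound dilution series plus 3 nM [3H]CP-526,427, incubated 20 min at 30 °C, then filtered and counted by scintillation. Nonspecific binding taken with 10 µM unlabeled CP-526,427 or CP-465,022.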"}, "Mus musculus [4]": {"organism": "Mus musculus", "experiment": "Ratio of TD50 over ED50 (clonic phase of audiogenic seizures) in DBA/2 mice", "type": "functional", "method_in_brief": "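Protective index: rotarod TD50 divided by clonic-phase audiogenic ED50, both from ip-dosed DBA/2 mice fitted by Litchfield-Wilcoxon.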"}, "Mus musculus [5]": {"tested_on": "Mus musculus", "experiment": "Effect on clonic phase of audiogenic seizures in DBA/2 mice after 30 min at 3.3-200 umol/kg, ip", "type": "functional", "details": "DBA/2, ip, 0.5 h", "method_in_brief": "(§2)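 DBA/2 mice, 8-12 g, 22-25 days old, either sex, 10 per group. Dosed ip, vehicle or 3.3-200 µmol/kg, then sound stimulus 30 min later; latency and incidence of each seizure phase scored. ED50 by Litchfield-Wilcoxon, 95% confidence limits, at least 32 animals per value.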"}, "Mus musculus [6]": {"tested_on": "Mus musculus", "experiment": "Effect on tonic phase of audiogenic seizures in DBA/2 mice after 30 min at 3.3-200 umol/kg, ip", "type": "functional", "details": "DBA/2, ip, 0.5 h", "method_in_brief": "as §2"}, "[7]": {"biological_target": "Glutamate receptor ionotropic, AMPA (Rattus norvegicus) (UniProt P19491+P19492+P19493+P19490)", "experiment": "Inhibition of kainate induced [45Ca]2+ uptake in rat cerebellar granule cells expressing AMPA receptor at 32 uM", "type": "functional", "method_in_brief": "as §1"}, "[8]": {"biological_target": "Glutamate NMDA receptor (Rattus norvegicus) (UniProt P35439+Q00959+Q00960+Q00961+Q62645+Q8VHN2+Q9R1M7)", "experiment": "Displacement of [3H](+)-MK-801 from rat cortical NMDA ion channel complex at 100 uM", "type": "protein-complex assay", "method_in_brief": "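Rat cortical membranes washed in 5 mM Tris-HCl pH 7.4 with 0.08% Triton X-100, then pelleted and resuspended through four more cycles. Incubated 120 min at room temperature with 2.5 nM [3H]-(+)-MK-801, glutamic acid and glycine, with or without compound. Bound ligand separated on polyethylenimine-soaked GF/C filters. Nonspecific binding defined with phencyclidine.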"}, "[9]": {"biological_target": "T1, Glutamate receptor ionotropic, AMPA", "experiment": "Displacement of [3H]AMPA from AMPA receptor in rat cerebral cortex synaptic membranes", "type": "cell membranes, Membrane", "method_in_brief": "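Rat cerebral cortex synaptic membranes with 5 nM [3H]AMPA, following an earlier published method.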"}, "Glutamate NMDA receptor": {"biological_target": "Glutamate NMDA receptor", "experiment": "Displacement of [3H]glycine from Gly/NMDA receptor in rat cerebral cortex synaptic membranes", "type": "cell membranes, Membrane", "method_in_brief": "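Rat cortical synaptic membranes with 8 nM [3H]glycine as ligand, following an earlier published method.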"}},
  "note": "Calls of active or inactive are those of the source. The rule behind the calls is not given here.",
  "data": [
    {"smiles": "C[C@@H]1C(=O)NN=C(c2ccc(N)cc2)c2cc3c(cc21)OCO3", "values": [
      {"measurement": "TD50", "setting": "Mus musculus [1]", "result": 34.2, "unit": "µM/kg"},
      {"measurement": "IC50", "setting": "[2]", "result": 6, "unit": "µM"},
      {"measurement": "IC50", "setting": "[3]", "result": 3.27, "unit": "µM"},
      {"measurement": "Ratio TD50/ED50", "setting": "Mus musculus [4]", "result": 3.1},
      {"measurement": "ED50", "setting": "Mus musculus [5]", "result": 11, "unit": "µmol/kg"},
      {"measurement": "ED50", "setting": "Mus musculus [6]", "result": 1.74, "unit": "µmol/kg"}
    ]},
    {"smiles": "C[C@H]1C(=O)NN=C(c2ccc(N)cc2)c2cc3c(cc21)OCO3", "values": [
      {"measurement": "TD50", "setting": "Mus musculus [1]", "result": ">100", "unit": "µM/kg"},
      {"measurement": "inhibition", "setting": "[7]", "result": "inactive"},
      {"measurement": "IC50", "setting": "[3]", "result": "> 10", "unit": "µM"},
      {"measurement": "Ratio TD50/ED50", "setting": "Mus musculus [4]", "result": ">1.1"},
      {"measurement": "ED50", "setting": "Mus musculus [5]", "result": 88.4, "unit": "µmol/kg"},
      {"measurement": "ED50", "setting": "Mus musculus [6]", "result": 7.36, "unit": "µmol/kg"}
    ]},
    {"smiles": "CC1C(=O)NN=C(c2ccc(N)cc2)c2cc3c(cc21)OCO3", "note": "(racemic)", "values": [
      {"measurement": "inhibition", "setting": "[8]", "result": 33, "unit": "%"},
      {"measurement": "TD50", "setting": "Mus musculus [1]", "result": 48.5, "unit": "µM/kg"},
      {"measurement": "IC50", "setting": "[2]", "result": 12, "unit": "µM"},
      {"measurement": "inhibition", "setting": "[7]", "result": 94, "unit": "%"},
      {"measurement": "IC50", "setting": "[9]", "result": "> 100", "unit": "µM"},
      {"measurement": "IC50", "setting": "[3]", "result": "> 10", "unit": "µM"},
      {"measurement": "Ratio TD50/ED50", "setting": "Mus musculus [4]", "result": 2.4},
      {"measurement": "IC50", "setting": "Glutamate NMDA receptor", "result": "> 100", "unit": "µM"},
      {"measurement": "ED50", "setting": "Mus musculus [5]", "result": 20.2, "unit": "µmol/kg"},
      {"measurement": "ED50", "setting": "Mus musculus [6]", "result": 8.3, "unit": "µmol/kg"}
    ]}
  ]
}
